Only some compounds are listed: those with a hit (about 3% of all), similar ones and a draw of the others.
MEKK2 WT-MEK5: modulators of MEK5 binding to wildtype MEKK2, primary screen, biochemical, multiplex bead flow cytometry, Alexa488-MEK5; Alexa488-MEK5 binding to MEKK2 WT; actives lie on both sides; binding response (% of control), % at 10 µM; hit rate 1.1% among 290,000; Mitogen-activated protein kinase kinase kinase 2 (Homo sapiens), Q9Y2U5; AID 1531, 2009; in the data active = binding response below about 67% or above about 130%
MEKK2mut PB1 HTS: MEK5 binding signal on mutant MEKK2 PB1, primary screen, biochemical, multiplex bead flow cytometry, Alexa488-MEK5. hit rate 0.35% among 290,000. Alexa488-MEK5 binding to MEKK2 mutant. AID 1530, 2009. percent response, % at 10 µM; in the data active = percent response above about 24%, passing the limit was not always enough
MEKK3 PB1 HTS: modulators of MEKK3-MEK5 PB1 binding, primary screen, biochemical, wildtype MEKK3, multiplex bead flow cytometry, Alexa488-MEK5 | AID 1529, 2009 | Mitogen-activated protein kinase kinase kinase 3 (Homo sapiens), Q99759 | hit rate 1.4% among 290,000 | binding response (% of control), % at 10 µM | bead-based flow cytometry, Alexa488-MEK5 binding to MEKK3; actives lie on both sides; 0 = blocked by unlabeled MEK5, 100 = vehicle;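 active = binding response more than 3 SD above or below the average of its plate-row segment, actives on both sides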;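 also: Alexa488 bead fluorescence after subtracting the streptavidin-only scavenger bead signal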
UBC13 polyUb: UBC13 polyubiquitin chain formation inhibitors, primary screen, biochemical, TR-FRET, uHTS; Ubiquitin-conjugating enzyme E2 N (Homo sapiens), P61088; inhibition, % at 20 µM; hit rate 0.47% among 330,000; AID 485273, 2010; in the data active = inhibition above about 45%, passing the limit was not always enough
Apaf-1 inh: inhibitors of human Apaf-1 apoptosome, primary screen, biochemical, DEVD-Rh110 fluorescence, uHTS | reconstituted apoptosome caspase-3 activity | AID 489030, 2010 | Apoptotic protease-activating factor 1 (Homo sapiens), O14727 | hit rate 0.71% among 330,000 | inhibition, % at 20 µM; active = inhibition of at least 40% at 20 µM
Target sequence (O14727 whole entry, looked up): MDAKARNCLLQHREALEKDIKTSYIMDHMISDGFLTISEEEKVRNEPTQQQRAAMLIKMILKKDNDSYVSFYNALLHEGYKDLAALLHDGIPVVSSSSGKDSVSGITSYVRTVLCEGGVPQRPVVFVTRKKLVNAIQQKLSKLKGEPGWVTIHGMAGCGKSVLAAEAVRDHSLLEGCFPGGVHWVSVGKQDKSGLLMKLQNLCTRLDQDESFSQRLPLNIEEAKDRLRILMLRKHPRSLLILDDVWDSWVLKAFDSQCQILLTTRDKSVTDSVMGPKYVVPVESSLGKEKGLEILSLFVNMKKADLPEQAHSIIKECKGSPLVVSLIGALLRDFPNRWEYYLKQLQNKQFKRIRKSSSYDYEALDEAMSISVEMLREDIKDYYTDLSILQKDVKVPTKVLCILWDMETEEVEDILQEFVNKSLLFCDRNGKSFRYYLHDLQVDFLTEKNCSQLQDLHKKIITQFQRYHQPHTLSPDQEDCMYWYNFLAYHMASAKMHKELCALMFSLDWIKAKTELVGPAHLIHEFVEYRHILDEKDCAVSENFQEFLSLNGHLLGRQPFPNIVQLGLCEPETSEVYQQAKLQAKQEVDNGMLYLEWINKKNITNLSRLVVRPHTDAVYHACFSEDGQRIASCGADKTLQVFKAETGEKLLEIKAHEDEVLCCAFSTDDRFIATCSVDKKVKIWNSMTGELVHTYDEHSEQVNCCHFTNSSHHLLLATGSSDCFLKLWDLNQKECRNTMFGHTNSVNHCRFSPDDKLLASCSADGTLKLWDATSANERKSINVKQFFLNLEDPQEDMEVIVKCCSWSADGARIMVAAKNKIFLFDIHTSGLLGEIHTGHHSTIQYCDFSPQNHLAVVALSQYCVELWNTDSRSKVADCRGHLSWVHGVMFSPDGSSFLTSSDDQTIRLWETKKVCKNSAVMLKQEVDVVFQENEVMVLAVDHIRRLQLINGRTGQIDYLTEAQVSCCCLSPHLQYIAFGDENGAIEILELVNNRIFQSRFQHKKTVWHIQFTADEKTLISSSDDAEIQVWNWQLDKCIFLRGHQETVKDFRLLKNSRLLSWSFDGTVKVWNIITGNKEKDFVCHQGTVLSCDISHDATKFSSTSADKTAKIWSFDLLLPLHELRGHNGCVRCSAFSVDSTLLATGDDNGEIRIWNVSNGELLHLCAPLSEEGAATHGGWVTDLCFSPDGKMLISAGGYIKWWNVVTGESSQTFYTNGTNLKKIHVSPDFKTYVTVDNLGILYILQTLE
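System – cell-free apoptosome with Apaf-1, procaspase-3 and caspase-9 · Buffer or medium – pH 7.5 Hepes buffer with CHAPS, BSA, DTT · Also added – cytochrome c with DEVD-Rh110 · Times – 30 min compound preincubation, 50 min activation, room temperature · Technique – Rh110 fluorescence intensity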
UCH37 inh: inhibitors of human UCH37 deubiquitinase, primary screen, biochemical, Ub-AMC cleavage, fluorescence. Ubiquitin carboxyl-terminal hydrolase isozyme L5 (Homo sapiens), Q9Y5K5. purified proteasome/UCH37. inhibition, % (concentration not given with the values). hit rate 0.33% among 330,000;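 active = mean inhibition over replicate wells above about 20%, limit read from the data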
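system = Proteasome-associated human UCH37 deubiquitinase | amount = 0.15 nM proteasome as dispensed | medium = pH 7.4 Tris-HCl (50 mM) with ovalbumin, ATP-MgCl2, DTT | incubation = 30 min preincubation with enzyme, 25 min cleavage at room temperature | detection = AMC fluorescence 355/460 nm | read-out basis = percent inhibition | controls = no-proteasome and no-compound wells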
MEKK2wt confirm: modulators of MEK5 binding to wildtype MEKK2, confirmation, biochemical, single concentration, multiplex bead flow cytometry; Alexa488-MEK5 binding to MEKK2 WT; actives lie on both sides; hit rate 2.4% among 5,900; shares compounds with MEKK3 PB1 HTS; binding response (% of control), % at 10 µM; AID 1892, 2009; in the data active = binding response below about 16% or above about 210%; inactive = in between
MEKK2mut-MEK5: mutant MEKK2 PB1-MEK5 binding signal retest – biochemical, single concentration, multiplex bead flow cytometry, confirmation; shares compounds with MEKK3 PB1 HTS; Alexa488-MEK5 binding to MEKK2 mutant; percent response, % at 10 µM; hit rate 2% among 5,900; in the data active = percent response mostly above about 71%, no sharp cut-off; inactive = mostly below about 38%;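 also: higher means compound restores mutant binding toward wildtype level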
MEKK3-MEK5 inh: MEKK3 wild-type PB1 binding to MEK5, inhibitors, confirmation, biochemical, bead multiplex flow cytometry, single concentration, wildtype | binding response (% of control), % at 10 µM | shares compounds with MEKK3 PB1 HTS | Alexa488-MEK5 binding to MEKK3; hits give low values | hit rate 1.8% among 5,900;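 active = binding response below 72% of control, or above a set upper limit, though filed actives all read lower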;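 also: lower values mean stronger disruption of MEK5 binding to MEKK3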
Numbers stand for hits; [ ] = dose if it differs, or a comment.

Results for c1ccc(COc2ccc(OCCCNC3CCCC3)cc2)cc1 ?
MEKK2 WT-MEK5: 140; MEKK2mut PB1 HTS: inactive; MEKK3 PB1 HTS: inactive; UBC13 polyUb: inactive; Apaf-1 inh: inactive; UCH37 inh: inactive; MEKK2wt confirm: inactive; MEKK2mut-MEK5: inactive; MEKK3-MEK5 inh: inactive

What do the screens show for `CCOc1nc(Nc2ccc(OC)c(Cl)c2)nc(N2CCN(c3ccc(OC)cc3)CC2)n1`?
MEKK2 WT-MEK5: inactive; MEKK2mut PB1 HTS: 33; MEKK3 PB1 HTS: 79[inhibitor]; UBC13 polyUb: inactive; Apaf-1 inh: inactive; UCH37 inh: inactive; MEKK2wt confirm: inactive; MEKK2mut-MEK5: inactive; MEKK3-MEK5 inh: inactive

How did O=C1CCCc2nc(NCc3ccco3)ncc21 do in these assays?
MEKK2 WT-MEK5: inactive; MEKK2mut PB1 HTS: 24; MEKK3 PB1 HTS: inactive; UBC13 polyUb: inactive; Apaf-1 inh: inactive; UCH37 inh: inactive; MEKK2wt confirm: inactive; MEKK2mut-MEK5: inactive; MEKK3-MEK5 inh: inactive

How did CCS(=O)(=O)Nc1cccc(C2=NN(S(=O)(=O)CC)C(c3ccccc3)C2)c1 (stereo not given) do in these assays?
MEKK2 WT-MEK5: 142; MEKK2mut PB1 HTS: 355; MEKK3 PB1 HTS: inactive; UBC13 polyUb: inactive; Apaf-1 inh: inactive; UCH37 inh: inactive; MEKK2wt confirm: inactive; MEKK2mut-MEK5: inactive; MEKK3-MEK5 inh: inactive

Results for O=C1CN(C(=O)CSc2ccc(-c3ccc(F)cc3)nn2)c2ccccc2N1 ?
MEKK2 WT-MEK5: inactive; MEKK2mut PB1 HTS: inactive; MEKK3 PB1 HTS: inactive; UBC13 polyUb: inactive; Apaf-1 inh: inactive; UCH37 inh: inactive

Results for O=C1c2ccccc2C2(c3ccccc3)NCCN12 (stereo not given) ?
MEKK2 WT-MEK5: inactive; MEKK2mut PB1 HTS: inactive; MEKK3 PB1 HTS: inactive; UBC13 polyUb: inactive; Apaf-1 inh: inactive; UCH37 inh: inactive

Results for O=C(NCCNC(=O)Oc1cccc2ccccc12)Oc1cccc2ccccc12 ?
UCH37 inh: inactive

How did Cc1cc(NS(C)(=O)=O)c(=O)n(Cc2cccc(F)c2)c1 do in these assays?
MEKK2 WT-MEK5: 20[inhibitor]; MEKK2mut PB1 HTS: inactive; MEKK3 PB1 HTS: inactive; UBC13 polyUb: inactive; Apaf-1 inh: inactive; UCH37 inh: inactive; MEKK2wt confirm: inactive; MEKK2mut-MEK5: inactive; MEKK3-MEK5 inh: inactive

What do the screens show for `COc1cc(/C=C/c2ccc3cccc(OC)c3n2)c(O)c([N+](=O)[O-])c1`?
MEKK2 WT-MEK5: 55.0[inhibitor]; MEKK2mut PB1 HTS: inactive; MEKK3 PB1 HTS: 50.0[inhibitor]; UBC13 polyUb: inactive; Apaf-1 inh: inactive; UCH37 inh: inactive; MEKK2wt confirm: inactive; MEKK2mut-MEK5: inactive; MEKK3-MEK5 inh: inactive

What do the screens show for `COc1ccc(C(=O)SC2=NCCS2)cc1`?
MEKK2 WT-MEK5: -11.0[inhibitor]; MEKK2mut PB1 HTS: inactive; MEKK3 PB1 HTS: -2.0[inhibitor]; UBC13 polyUb: inactive; Apaf-1 inh: inactive; UCH37 inh: inactive; MEKK2wt confirm: inactive; MEKK2mut-MEK5: inactive; MEKK3-MEK5 inh: inactive

How did Cc1nc(COC(=O)c2cc(O)c3ccccc3c2O)cs1 do in these assays?
MEKK2 WT-MEK5: inactive; MEKK2mut PB1 HTS: inactive; MEKK3 PB1 HTS: inactive; UCH37 inh: inactive
